Measured values from different studies.
Compare with care: the assays were run in different laboratories. pEC50, pIC50: −log10 of the molar value.
Htr2c: 5-hydroxytryptamine receptor 2C (Htr2c, Mus musculus, UniProt P34968)
BACE1: Beta-secretase 1 (BACE1, Homo sapiens, UniProt P56817)
HLA class I histocompatibility antigen, A alpha chain: HLA class I histocompatibility antigen, A alpha chain (Homo sapiens, UniProt P04439)

CCCC[C@H](NC(C)=O)C(=O)N[C@H]1CC(=O)NCCCC[C@@H](C(=O)N2CCC[C@@H]2C(=O)N[C@@H](C(=O)N2CCC[C@@H]2C(N)=O)C(C)C)NC(=O)[C@H](Cc2c[nH]c3ccccc23)NC(=O)[C@H](CCCNC(=N)N)NC(=O)[C@@H](Cc2ccccc2)NC(=O)[C@@H]2CCCN2C1=O  pEC50 (Melanocyte-stimulating hormone receptor (MC1R, Homo sapiens, UniProt Q01726); cAMP, agonist): 9.39
CCN(CC)C(=O)[C@@H]1C=C2c3cccc4[nH]cc(c34)C[C@H]2N(C)C1  pEC50 (D(2) dopamine receptor (DRD2, Homo sapiens, UniProt P14416); G protein activation, agonist, BRET): 8.80
COc1cc(CCN)c(OC)cc1C#N  pEC50 (Htr2c; G protein activation, agonist, BRET): 6.70
C=CCOc1ccc(C(=O)/C=C/c2ccc(OC)cc2)c(OS(C)(=O)=O)c1I  pIC50 (BACE1; enzyme activity, inhibitor, fluorescence): 4.32
CC(C)C[C@H](NC(=O)[C@@H](NC(=O)[C@H](CCCCN)NC(=O)[C@H](CC(=O)O)NC(=O)[C@H](Cc1ccc(O)cc1)NC(=O)[C@H](C)NC(=O)[C@@H](N)CCCNC(=N)N)[C@@H](C)O)C(=O)N[C@@H](Cc1ccc(O)cc1)C(=O)N[C@@H](Cc1ccccc1)C(=O)O  pIC50 (HLA class I histocompatibility antigen, A alpha chain; cell-free assay): 7.82
C=CCOc1ccc(C(=O)/C=C/c2cccc(F)c2)c(OS(=O)(=O)c2ccc(OC)cc2)c1I  pIC50 (BACE1; enzyme activity, inhibitor, fluorescence): 4.67
CC(C)C[C@H](NC(=O)[C@@H]1CCCN1C(=O)[C@H](Cc1c[nH]c2ccccc12)NC(=O)[C@H](CC(=O)O)NC(=O)[C@H](Cc1ccc(O)cc1)NC(=O)[C@@H](NC(=O)[C@@H](N)Cc1ccc(O)cc1)C(C)C)C(=O)N[C@H](C(=O)N[C@@H](Cc1ccccc1)C(=O)O)[C@@H](C)O  pIC50 (HLA class I histocompatibility antigen, A alpha chain; cell-free assay): 4.67
COc1cc(CCN)c(OC)cc1Br  pEC50 (Htr2c; G protein activation, agonist, BRET): 8.37
